# Source: the RNAGym collection of RNA variant scans (doi:10.1126/science.aae0568)
# This sample holds only a part of the variants without activity.
# B1: tRNA (parent)
# chain: GUUCCGUUGGCGUAAUGGUAACGCGUCUCCCUCCUAAGGAGAAGACUGCGGGUUCGAGUCCCGUACGGAACG
# Variants of: B1
# Experiment: yeast fitness relative to wild type (ratio to wild type); higher = fitter; tRNA-Arg(CCU), competitive growth, 37 C, YPD
# Summary of the method: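 Variants of the tRNA-Arg(CCU) gene were chemically synthesised with a 3% per-site mutation rate across 69 sites and placed at the native genomic locus in Saccharomyces cerevisiae. Six parallel replicates of the pooled strains were competed in YPD at 37°C for 24 hours, and gene amplicons from the start and end populations were read by 100-nucleotide paired-end sequencing. Darwinian fitness relative to wild type was derived from changes in genotype frequencies. Genotypes required ≥ 100 starting reads, and estimates < 0.5 were set to 0.5.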
row,Variant,yeast fitness
1,GUUCCGUUGGCGUAAUGGUAACGUGUCUCCCACCUAAAGAGAAGACUGCGGGUUCGUGUCCCGUACGUAACG [C24U U32A G38A A57U G68U],≤ 0.5
2,GUUCCGUUGGCGUAAUGGUAACGCAUCUCGCUCAUAAGGAGAAGACUGGGGGUUCGAGUCCCGUACGGAACG [G25A C30G C34A C49G],≤ 0.5
3,GUUCCGUUGGCGUAAUGGUAACGCAUCUUCCUCCUAAGGAGAAGACUGCGGGUUCGAGUACCGUACGGAACG [G25A C29U C60A],0.728
4,GUUCCGUUGGCGUAAUGGUAACGUGUCUCCCACCUAAGGAGAAGACUGCGGGUACGAGUCCCGUACGGAACG [C24U U32A U54A],≤ 0.5
5,GUUCCGUUGGCGUAAUGGUAACGUGUCUCCCACCUAAGGAGAAGACUGCGGGUUCGAGUUCCGUACGGAACG [C24U U32A C60U],≤ 0.5
6,GUUCCGUUGGCGUAAUGGUAACGCAUGUCCCUGCUAAGAAGAAGAUUGCGGGUUCGAGUCUCGUACGGUACG [G25A C27G C33G G39A C46U C61U A69U],≤ 0.5
7,GUUCCGUUGGCGUAAUGGUAACGCAUCUCCCUCCUCAGGAGAAGACUGCGGGUUCGAGUCCCGUACGGAACG [G25A A36C],0.52
8,GUUCCGUUGGCGUAAUGGUAACGCAUCUCCCUCCUAAGGGGAAGACUGCGGGUUCGAGUCCCGUACGGAACG [G25A A40G],0.972
9,GUUCCGUUGGCGUAAUGGUAACGCAUCUCCCUCCUUAGGAGAAGAGUGCGGGUUCGAGUCCAGUACGGCACG [G25A A36U C46G C62A A69C],≤ 0.5
10,GUUCCGUUGGCGUAAUGGUAACGUGUCGCCCUCCUAAGGAGAAGACUACGGGUUCGAGUCCCGUACGGAACG [C24U U28G G48A],≤ 0.5
11,GUUCCGUUGGCGUAAUGGUAACGCAUCUCCCUCCUAAGGAGUAGACUGCGGGUUCGGGUCCCGUACGGAACG [G25A A42U A57G],≤ 0.5
12,GUUCCGUUGGCGUAAUGGUAACGCAUCUCACUCCUAAGGAGAAGACUGCGGGUUCGAGUCCCGUACGGAACG [G25A C30A],0.836
13,GUUCCGUUGGCGUAAUGGUAACGCAUCUCGCUCCUAAGGAGAAGACUGCGGGUUCGAGUCCCGUACGGAACG [G25A C30G],0.636
14,GUUCCGUUGGCGUAAUGGUAACGCAUCUUCCUCCUAAGGAGAAGACUGCGGGUUCGAGUCCCGUGCGGAACG [G25A C29U A65G],0.704
15,GUUCCGUUGGCGUAAUGGUAACGCAUCUGCCUCCUAAGGAGAAGACUACGGGUUCGAGUCCCGUACGGUACG [G25A C29G G48A A69U],≤ 0.5
16,GUUCCGUUGGCGUAAUGGUAACGUGUCUCCCUCCUAAGGAGAAGACUGCGGGAUCGAGUCCCGUACGGAACG [C24U U53A],0.626
17,GUUCCGUUGGCGUAAUGGUAACGUGUCUCCCUCCUAAGGAGAAGACUGCGGGUGCGAGUCCCGUACGGAACG [C24U U54G],0.577
18,GUUCCGUUGGCGUAAUGGUAACGUGUCCCCCUCCUAAGGCGAAGACUGCGGGUUCGAGUCCCGUACGCAACG [C24U U28C A40C G68C],≤ 0.5
19,GUUCCGUUGGCGUAAUGGUAACGCAUGUCCCUCCUAAGGAGAAGACUGCGGGUUCGAGUCGCGUACGGAACG [G25A C27G C61G],0.574

row,Variant,yeast fitness
1,GUUCCGUUGGCGUAAUGGUAACGCAUCUCCCUCCUAAGGAGAAGACUGCGGGUUCGAGUCCCGUACGGACCG [G25A A70C],1.05
2,GUUCCGUUGGCGUAAUGGUAACGUGGCUCCCUCCUAAGGAGAAGACUGCGAGUUCGAGUCCCGUACGGAACG [C24U U26G G51A],≤ 0.5
3,GUUCCGUUGGCGUAAUGGUAACGCAUCUCCCUCCUAAGGUGAAGACUGCGGGUUCGACUCCCGUACGGAACG [G25A A40U G58C],0.973
4,GUUCCGUUGGCGUAAUGGUAACGCAUCUCCCUCCUAAGGAGGACACUGGGGGUUCGAGUCCCGUACGGAUCG [G25A A42G G44C C49G A70U],≤ 0.5
5,GUUCCGUUGGCGUAAUGGUAACGUGUCCCCCUCCUAAGGAGAAGACUACGGGUUCGAGUCGCGUACGGAACG [C24U U28C G48A C61G],≤ 0.5
6,GUUCCGUUGGCGUAAUGGUAACGCAUCUUCGUCCUAAGGAGAAGACUGCGGGUUUGAGUCCCGUACCGAACG [G25A C29U C31G C55U G67C],≤ 0.5
7,GUUCCGUUGGCGUAAUGGUAACGUGUCUCCCUCCUAAGGAGAAGACUGCGGGUUCGAGACCCGUUCGGAACG [C24U U59A A65U],≤ 0.5
8,GUUCCGUUGGCGUAAUGGUAACGUGUCUCCCGCCUAAGGUGAAGACUGCGGGUUCGAGUCCCGGGCGGAACG [C24U U32G A40U U64G A65G],≤ 0.5
9,GUUCCGUUGGCGUAAUGGUAACGCAUCUCCCUCCUAAGGAGACGACUGCGGGUUCGAGCCCCGUACGGAACG [G25A A43C U59C],0.71
10,GUUCCGUUGGCGUAAUGGUAACGCAUCUACCUCCUAAGGAGAAGAGUGCGAGUUCGAGUCCCGUACGGAACG [G25A C29A C46G G51A],≤ 0.5
11,GUUCCGUUGGCGUAAUGGUAACGCAUCUCCCUCCUAAGGAGAAGGCUGCCGGUUCGAGUCCCGUACGGAACG [G25A A45G G50C],0.516
12,GUUCCGUUGGCGUAAUGGUAACGCAUCUCACUCAUAAGGAGAAGACUGAGGGUUCGAGUCCGGUAUGGAGCG [G25A C30A C34A C49A C62G C66U A70G],0.712
13,GUUCCGUUGGCGUAAUGGUAACGUGUCUCCCCCCUAAGGAGAAGAAUGCGGGUUCGAGUCCCGUACGGAUCG [C24U U32C C46A A70U],0.65
14,GUUCCGUUGGCGUAAUGGUAACGUGUCUCCCUCCUAAGGAGAAGACACCGGGUGCGAGUCCCGUCCGGAACG [C24U U47A G48C U54G A65C],≤ 0.5
15,GUUCCGUUGGCGUAAUGGUAACGCAUCUCCCUCCUACGGAGAAGACUGCGGGUUCGAGUCCCGUACGGUACG [G25A A37C A69U],0.684
16,GUUCCGUUGGCGUAAUGGUAACGCAUCUCCCUCCUAAGGAGAUGACUGCGGGUUCGAGUCACGUACGGAACG [G25A A43U C61A],0.765
17,GUUCCGUUGGCGUAAUGGUAACGUGUCUCCCUCCUAAGGAGAAGACUGCGGGAUAGAGUCCCGUACGGAACG [C24U U53A C55A],0.65
18,GUUCCGUUGGCGUAAUGGUAACGCAUCUCACUCCUAAGGAGAAGGCUGCGGGUUCGAGUCCCGCACGGAACG [G25A C30A A45G U64C],0.984
19,GUUCCGUUGGCGUAAUGGUAACGCAUCUUCCUCCUAAGGAGAAGACUGCGCGUUCGAGUCCCGUACGGAUCG [G25A C29U G51C A70U],≤ 0.5
